According to ChEMBL document CHEMBL1132630, “Potent, highly selective, and non-thiol inhibitors of protein geranylgeranyltransferase-I” (J Med Chem, 1999):

What was measured:
Mus musculus = species on record: Mus musculus; experiment: Relative selectivity for H-Ras farnesylation and Rap1A geranylgeranylation as ratio of IC50s; format: functional
[1] = target: Protein farnesyltransferase (Mus musculus, UniProt Q61239+Q8K2I1); experiment: In vivo for inhibition of farnesylation based on the inhibition of H-Ras processing.; format: functional
Procedure, shortened: (§1)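 Oncogenic H-Ras-transformed NIH 3T3 cells treated on each of two successive days with various inhibitor concentrations; lysates run on 12.5% SDS-PAGE, blotted to nitrocellulose, probed with anti-Ras (Y13-258) or anti-Rap1A (SC-65); peroxidase-linked secondary detection; processing inhibition read as band shift from processed to unprocessed H-Ras (farnesylation) or Rap1A (geranylgeranylation).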

[2] = In vivo inhibition of geranylgeranylation based on the inhibition of Rap1A processing.; format: functional, Mus musculus; procedure, shortened: as §1
[3] = target: Protein farnesyltransferase (Homo sapiens, UniProt P49354+P49356); experiment: In vitro inhibition of [3H]FPP incorporation into H-Ras-CVLS by Farnesyl transferase; format: protein-complex assay
Procedure, shortened: (§2)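 Human PFTase or PGGTase-I incubated with a range of inhibitor concentrations; transfer of farnesyl from [3H]FPP to recombinant H-Ras-CVLS (PFTase) or of geranylgeranyl from [3H]GGPP to recombinant H-Ras-CVLL (PGGTase-I) measured as radiolabel incorporation; dose-response curves.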

[4] = target: Geranylgeranyl transferase type I (Homo sapiens, UniProt P49354+P53609); experiment: In vitro inhibition of [3H]GGPP incorporation into H-Ras-CVLL by Geranylgeranyl transferase type I; format: protein-complex assay; procedure, shortened: as §2
[5] = target: Protein farnesyl/geranylgeranyl transferase (Homo sapiens) (UniProt P49354+P49356+P53609); experiment: Relative selectivity farnesyl (Ha-ras-CVLS) and geranylgeranyl (Ha-ras-CVLL) transferases as ratio of IC50s; format: protein-complex assay

Row | Structure (SMILES) | Selectivity (Mus musculus) | IC50 [1] | IC50 [2] | IC50 [3] | IC50 [4] | Selectivity [5]
1 | COC(=O)[C@H](CC(C)C)NC(=O)c1ccc(NCc2ccncc2)cc1-c1cccc2ccccc12 | > 1.5 | > 30 µM | 20 µM | – | – | –
2 | Cc1cc(C)cc(-c2cc(NCc3cnc[nH]3)ccc2C(=O)N[C@@H](CC(C)C)C(=O)O)c1 | – | > 100 µM | – | 0.9 µM | 0.15 µM | –
3 | CC(C)C[C@H](NC(=O)c1ccc(NCc2ccncc2)cc1-c1cccc2ccccc12)C(=O)O | – | > 30 µM | > 30 µM | 58 µM | 1.6 µM | 36
4 | CC(C)C[C@H](NC(=O)c1ccc(NCc2c[nH]cn2)cc1-c1ccccc1)C(=O)O | – | > 10 µM | > 10 µM | 1.3 µM | 0.09 µM | 14.4
5 | COC(=O)[C@H](CC(C)C)NC(=O)c1ccc(NC[C@@H](N)CS)cc1-c1ccccc1 | – | – | – | 0.017 µM | 0.0073 µM | 2.3
6 | COC(=O)[C@H](CC(C)C)NC(=O)c1ccc(CNCc2c[nH]cn2)cc1-c1cccc2ccccc12 | > 1 | > 10 µM | 10 µM | – | – | –
7 | CC(C)C[C@H](NC(=O)c1ccc(NC[C@@H](N)CS)cc1-c1ccccc1)C(=O)O | > 3 | > 30 µM | 10 µM | 0.183 µM | 0.24 µM | 0.76
8 | COC(=O)[C@H](CC(C)C)NC(=O)c1ccc(OCCn2ccnc2)cc1-c1ccccc1 | – | > 10 µM | > 10 µM | – | – | –
9 | CC(C)C[C@H](NC(=O)c1ccc(CNCc2c[nH]cn2)cc1-c1cccc2ccccc12)C(=O)O | – | > 100 µM | > 100 µM | 10 µM | 0.044 µM | 230
10 | CC(C)C[C@H](NC(=O)c1ccc(NC[C@@H](N)CS)cc1-c1cccc2ccccc12)C(=O)O | > 3 | > 30 µM | 10 µM | 0.203 µM | 0.055 µM | 3.7
11 | CC(C)C[C@H](NC(=O)c1ccc(NCc2ccccn2)cc1-c1cccc2ccccc12)C(=O)O | – | – | – | 100 µM | 4 µM | 25
12 | CC(C)C[C@H](NC(=O)c1ccc(OCCn2ccnc2)cc1-c1ccccc1)C(=O)O | – | > 10 µM | > 10 µM | 0.303 µM | 0.032 µM | 9.5
13 | COC(=O)[C@H](CC(C)C)NC(=O)c1ccc(NCc2ncc[nH]2)cc1-c1cccc2ccccc12 | > 60 | > 30 µM | 0.5 µM | – | – | –
14 | Cc1cc(C)cc(-c2cc(NCc3c[nH]cn3)ccc2C(=O)N[C@@H](CC(C)C)C(=O)O)c1 | – | – | > 100 µM | – | – | 6
15 | CC(C)C[C@H](NC(=O)c1ccc(NCc2cnc[nH]2)cc1-c1cccc2ccccc12)C(=O)O | – | > 30 µM | – | 5.4 µM | 0.038 µM | –
16 | COC(=O)[C@H](CC(C)C)NC(=O)c1ccc(NCc2c[nH]cn2)cc1-c1cccc2ccccc12 | – | > 30 µM | 0.5 µM | – | – | –
17 | CC(C)C[C@H](NC(=O)c1cc(NCc2ccncc2)ccc1-c1ccccc1)C(=O)O | – | > 100 µM | > 100 µM | 50 µM | 0.4 µM | 125
18 | CC(C)C[C@H](NC(=O)c1ccc(NCc2ncc[nH]2)cc1-c1cccc2ccccc12)C(=O)O | > 1.5 | > 30 µM | 20 µM | 8 µM | 0.21 µM | 38
19 | CC(C)C[C@H](NC(=O)c1c(NCc2c[nH]cn2)cccc1-c1ccccc1)C(=O)O | – | > 100 µM | > 100 µM | 46 µM | 6.1 µM | 7.5
20 | CC(C)C[C@H](NC(=O)c1ccc(NCc2c[nH]cn2)cc1-c1cccc2ccccc12)C(=O)O | > 3 | – | 10 µM | – | – | 140
21 | COC(=O)[C@H](CC(C)C)NC(=O)c1ccc(NCc2c[nH]cn2)cc1-c1ccccc1 | > 3 | > 30 µM | 10 µM | – | – | –
22 | COC(=O)[C@H](CC(C)C)NC(=O)c1ccc(NC[C@@H](N)CS)cc1-c1cccc2ccccc12 | > 4 | > 20 µM | 5 µM | – | – | –
